This note sets out measurements from ChEMBL document CHEMBL2346606, “Inhibitors of the TAM subfamily of tyrosine kinases: synthesis and biological evaluation” (Eur J Med Chem, 2013).

Data set [1] concerns the target T1, Tyrosine-protein kinase receptor TYRO3 (Homo sapiens, UniProt Q06418).
T1 sequence (Q06418 whole entry): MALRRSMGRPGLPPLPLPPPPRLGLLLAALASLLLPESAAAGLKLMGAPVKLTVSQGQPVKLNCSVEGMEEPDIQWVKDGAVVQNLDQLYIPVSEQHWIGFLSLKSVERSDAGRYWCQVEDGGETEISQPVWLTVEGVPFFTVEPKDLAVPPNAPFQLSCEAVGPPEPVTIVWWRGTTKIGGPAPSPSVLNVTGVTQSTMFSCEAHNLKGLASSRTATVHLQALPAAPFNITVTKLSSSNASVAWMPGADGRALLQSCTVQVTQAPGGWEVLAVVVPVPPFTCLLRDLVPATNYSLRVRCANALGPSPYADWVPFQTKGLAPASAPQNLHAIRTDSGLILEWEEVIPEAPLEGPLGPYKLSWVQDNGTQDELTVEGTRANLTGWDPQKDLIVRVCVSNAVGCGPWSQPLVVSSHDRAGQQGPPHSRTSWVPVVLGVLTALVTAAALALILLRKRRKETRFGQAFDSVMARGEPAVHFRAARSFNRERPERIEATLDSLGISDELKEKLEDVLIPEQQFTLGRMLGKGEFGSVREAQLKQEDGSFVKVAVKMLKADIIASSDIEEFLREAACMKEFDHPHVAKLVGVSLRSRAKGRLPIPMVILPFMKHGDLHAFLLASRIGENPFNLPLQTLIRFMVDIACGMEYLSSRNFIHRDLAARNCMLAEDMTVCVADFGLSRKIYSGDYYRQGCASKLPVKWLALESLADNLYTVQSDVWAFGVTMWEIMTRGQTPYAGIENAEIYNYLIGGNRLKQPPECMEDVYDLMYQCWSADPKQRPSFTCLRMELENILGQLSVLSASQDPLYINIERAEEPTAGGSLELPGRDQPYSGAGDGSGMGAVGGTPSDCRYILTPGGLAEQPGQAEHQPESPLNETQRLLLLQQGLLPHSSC
Put plainly: Binding affinity to TYRO3 (unknown origin) after 1 hr.

Data set [2] has as its system HT-29. Put plainly: Growth inhibition of human HT-29 cells at 10 uM after 72 hrs by […] assay relative to control. It counts as functional. Conditions: HT-29, 72 h, read-out: GI. A digest of the protocol:
(§1)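 HT29, MCF7 and PC-3 cells were grown in RPMI, plated, and treated 24 h later with compound in DMSO at 10^-5 M (DMSO controls, 1% final). After 72 h exposure, MTS reagent was added for 3 h at 37 °C and absorbance read at 490 nm. Proliferation inhibition = [1 − OD treated/OD control] × 100, triplicate experiments.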
For orientation: Formazan colour is commonly taken as a measure of viable cells.

Data set [3] has as its system MCF7. Put plainly: Growth inhibition of human MCF7 cells at 10 uM after 72 hrs by […] assay relative to control. The following applies: MCF7, 72 h, read-out: GI. It counts as functional. A digest of the protocol:
as §1

For data set [4], the target named is T2, Tyrosine-protein kinase ABL1 (Homo sapiens, UniProt P00519). Put plainly: Binding affinity to non phosphorylated ABL1 (unknown origin) after 1 hr.
T2 sequence (P00519 whole entry): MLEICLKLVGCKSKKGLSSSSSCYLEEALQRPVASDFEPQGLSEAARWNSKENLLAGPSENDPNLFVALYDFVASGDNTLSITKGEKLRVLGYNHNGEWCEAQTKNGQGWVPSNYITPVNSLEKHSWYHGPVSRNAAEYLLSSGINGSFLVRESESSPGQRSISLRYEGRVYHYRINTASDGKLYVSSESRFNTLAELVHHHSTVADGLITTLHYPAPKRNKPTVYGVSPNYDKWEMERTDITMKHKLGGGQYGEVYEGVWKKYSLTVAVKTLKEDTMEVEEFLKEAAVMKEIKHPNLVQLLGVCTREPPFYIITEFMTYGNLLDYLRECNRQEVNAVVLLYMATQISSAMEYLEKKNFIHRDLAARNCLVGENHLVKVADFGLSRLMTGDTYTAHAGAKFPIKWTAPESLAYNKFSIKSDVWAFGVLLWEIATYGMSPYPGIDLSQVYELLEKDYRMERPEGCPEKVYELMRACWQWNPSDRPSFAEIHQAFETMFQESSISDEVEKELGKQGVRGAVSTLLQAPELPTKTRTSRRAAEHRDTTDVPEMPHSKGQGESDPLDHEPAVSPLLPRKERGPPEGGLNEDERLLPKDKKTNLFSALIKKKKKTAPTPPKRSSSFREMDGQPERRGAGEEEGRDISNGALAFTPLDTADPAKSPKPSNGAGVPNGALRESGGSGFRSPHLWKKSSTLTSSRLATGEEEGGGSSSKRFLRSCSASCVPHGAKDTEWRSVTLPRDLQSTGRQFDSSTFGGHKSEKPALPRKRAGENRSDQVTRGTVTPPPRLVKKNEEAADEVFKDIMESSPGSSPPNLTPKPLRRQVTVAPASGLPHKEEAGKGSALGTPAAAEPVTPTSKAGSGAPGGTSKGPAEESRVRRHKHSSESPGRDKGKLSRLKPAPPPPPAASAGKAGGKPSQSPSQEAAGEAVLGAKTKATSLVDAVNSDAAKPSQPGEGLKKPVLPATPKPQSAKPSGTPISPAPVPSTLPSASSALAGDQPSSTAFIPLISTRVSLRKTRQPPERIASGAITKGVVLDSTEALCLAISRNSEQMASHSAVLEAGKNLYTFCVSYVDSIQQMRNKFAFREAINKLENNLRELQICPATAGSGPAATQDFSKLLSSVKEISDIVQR
Data set [5] concerns the target Hepatocyte growth factor receptor (Homo sapiens, UniProt P08581). Put plainly: Binding affinity to MET (unknown origin) after 1 hr.
A short description of data set [6]: Growth inhibition of African green monkey Vero cells at 10 uM after 72 hrs by […] assay relative to control. It counts as cell-based. Conditions: chlorocebus sabaeus, read-out: GI. The gist of the method: (§2)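 KB and Vero cells were grown in D-MEM with 10% FCS and antibiotics under 5% CO2, plated, then dosed 24 h later at 10^-5 M from DMSO (controls 1% DMSO). After 72 h, MTS was added for 3 h at 37 °C and A490 read. Inhibition = (1 − OD treated/OD control) × 100, in triplicate.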

The target in data set [7] is T2, Tyrosine-protein kinase ABL1. Put plainly: Binding affinity to phosphorylated ABL1 (unknown origin) after 1 hr.
Data set [8] relates to PC-3. Put plainly: Growth inhibition of human PC3 cells at 10 uM after 72 hrs by […] assay relative to control. It counts as functional. Conditions: PC-3, 72 h, read-out: GI. The gist of the method:
as §1

The target of data set [9] is T3, Tyrosine-protein kinase receptor UFO (Homo sapiens, UniProt P30530).
T3 sequence (P30530 whole entry): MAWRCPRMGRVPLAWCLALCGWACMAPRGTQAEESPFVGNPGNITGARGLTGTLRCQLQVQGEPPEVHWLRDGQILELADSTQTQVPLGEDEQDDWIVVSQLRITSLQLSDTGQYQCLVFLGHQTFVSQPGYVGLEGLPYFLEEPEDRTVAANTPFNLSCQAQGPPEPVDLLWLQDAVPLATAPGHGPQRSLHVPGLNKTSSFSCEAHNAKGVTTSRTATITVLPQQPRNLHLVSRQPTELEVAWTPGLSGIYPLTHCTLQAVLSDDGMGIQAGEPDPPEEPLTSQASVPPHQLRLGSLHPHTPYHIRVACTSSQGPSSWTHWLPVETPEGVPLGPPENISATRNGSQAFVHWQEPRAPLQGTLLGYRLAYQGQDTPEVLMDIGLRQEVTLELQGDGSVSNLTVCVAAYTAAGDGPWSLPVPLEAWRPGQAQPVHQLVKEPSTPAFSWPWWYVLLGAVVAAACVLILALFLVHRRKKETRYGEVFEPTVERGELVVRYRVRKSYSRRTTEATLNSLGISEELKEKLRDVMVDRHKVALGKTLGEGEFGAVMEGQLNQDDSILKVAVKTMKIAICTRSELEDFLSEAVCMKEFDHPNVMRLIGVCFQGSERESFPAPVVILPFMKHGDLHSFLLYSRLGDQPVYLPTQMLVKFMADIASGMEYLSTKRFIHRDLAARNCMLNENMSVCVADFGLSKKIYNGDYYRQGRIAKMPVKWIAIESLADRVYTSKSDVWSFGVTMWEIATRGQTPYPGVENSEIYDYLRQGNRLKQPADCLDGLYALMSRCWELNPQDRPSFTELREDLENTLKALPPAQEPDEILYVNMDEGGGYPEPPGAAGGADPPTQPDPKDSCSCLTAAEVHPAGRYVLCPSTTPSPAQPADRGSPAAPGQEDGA
Put plainly: Binding affinity to AXL (unknown origin) after 1 hr.

Data set [10] has as its target T4, Tyrosine-protein kinase Mer (Homo sapiens, UniProt Q12866).
T4 sequence (Q12866 whole entry): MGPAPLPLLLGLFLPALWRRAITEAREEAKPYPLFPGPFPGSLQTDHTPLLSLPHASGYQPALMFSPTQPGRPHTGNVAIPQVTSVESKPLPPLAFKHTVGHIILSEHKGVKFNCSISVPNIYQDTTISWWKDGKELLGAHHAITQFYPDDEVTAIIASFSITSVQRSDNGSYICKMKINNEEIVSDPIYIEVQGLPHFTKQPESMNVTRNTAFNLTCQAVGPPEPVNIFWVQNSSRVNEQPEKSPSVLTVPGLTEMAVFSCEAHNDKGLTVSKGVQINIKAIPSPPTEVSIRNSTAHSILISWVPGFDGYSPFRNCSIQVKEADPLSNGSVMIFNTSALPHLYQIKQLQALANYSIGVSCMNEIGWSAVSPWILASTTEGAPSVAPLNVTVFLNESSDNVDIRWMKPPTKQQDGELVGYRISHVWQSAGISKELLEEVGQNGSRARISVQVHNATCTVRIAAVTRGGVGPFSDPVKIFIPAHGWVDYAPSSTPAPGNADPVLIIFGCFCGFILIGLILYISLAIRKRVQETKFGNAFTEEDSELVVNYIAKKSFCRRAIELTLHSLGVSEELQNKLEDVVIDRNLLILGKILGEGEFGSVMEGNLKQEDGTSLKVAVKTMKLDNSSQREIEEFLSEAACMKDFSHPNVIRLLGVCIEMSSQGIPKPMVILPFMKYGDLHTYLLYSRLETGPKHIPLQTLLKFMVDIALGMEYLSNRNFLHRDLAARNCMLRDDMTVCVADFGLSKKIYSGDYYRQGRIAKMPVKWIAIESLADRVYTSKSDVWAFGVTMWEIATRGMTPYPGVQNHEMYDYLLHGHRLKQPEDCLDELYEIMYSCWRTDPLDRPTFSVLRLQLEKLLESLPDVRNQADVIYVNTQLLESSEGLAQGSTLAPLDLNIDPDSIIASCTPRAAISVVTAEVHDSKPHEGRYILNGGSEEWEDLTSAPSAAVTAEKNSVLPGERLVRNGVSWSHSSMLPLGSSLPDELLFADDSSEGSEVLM
Description: Binding affinity to MER (unknown origin) after 1 hr.

For data set [11], the system named is KB. Description: Growth inhibition of human KB cells at 10 uM after 72 hrs by […] relative to control. In kind it is functional. Conditions: read-out: GI. A digest of the protocol:
as §2

Structures are written as SMILES.

Chain of Hepatocyte growth factor receptor (P08581 whole entry): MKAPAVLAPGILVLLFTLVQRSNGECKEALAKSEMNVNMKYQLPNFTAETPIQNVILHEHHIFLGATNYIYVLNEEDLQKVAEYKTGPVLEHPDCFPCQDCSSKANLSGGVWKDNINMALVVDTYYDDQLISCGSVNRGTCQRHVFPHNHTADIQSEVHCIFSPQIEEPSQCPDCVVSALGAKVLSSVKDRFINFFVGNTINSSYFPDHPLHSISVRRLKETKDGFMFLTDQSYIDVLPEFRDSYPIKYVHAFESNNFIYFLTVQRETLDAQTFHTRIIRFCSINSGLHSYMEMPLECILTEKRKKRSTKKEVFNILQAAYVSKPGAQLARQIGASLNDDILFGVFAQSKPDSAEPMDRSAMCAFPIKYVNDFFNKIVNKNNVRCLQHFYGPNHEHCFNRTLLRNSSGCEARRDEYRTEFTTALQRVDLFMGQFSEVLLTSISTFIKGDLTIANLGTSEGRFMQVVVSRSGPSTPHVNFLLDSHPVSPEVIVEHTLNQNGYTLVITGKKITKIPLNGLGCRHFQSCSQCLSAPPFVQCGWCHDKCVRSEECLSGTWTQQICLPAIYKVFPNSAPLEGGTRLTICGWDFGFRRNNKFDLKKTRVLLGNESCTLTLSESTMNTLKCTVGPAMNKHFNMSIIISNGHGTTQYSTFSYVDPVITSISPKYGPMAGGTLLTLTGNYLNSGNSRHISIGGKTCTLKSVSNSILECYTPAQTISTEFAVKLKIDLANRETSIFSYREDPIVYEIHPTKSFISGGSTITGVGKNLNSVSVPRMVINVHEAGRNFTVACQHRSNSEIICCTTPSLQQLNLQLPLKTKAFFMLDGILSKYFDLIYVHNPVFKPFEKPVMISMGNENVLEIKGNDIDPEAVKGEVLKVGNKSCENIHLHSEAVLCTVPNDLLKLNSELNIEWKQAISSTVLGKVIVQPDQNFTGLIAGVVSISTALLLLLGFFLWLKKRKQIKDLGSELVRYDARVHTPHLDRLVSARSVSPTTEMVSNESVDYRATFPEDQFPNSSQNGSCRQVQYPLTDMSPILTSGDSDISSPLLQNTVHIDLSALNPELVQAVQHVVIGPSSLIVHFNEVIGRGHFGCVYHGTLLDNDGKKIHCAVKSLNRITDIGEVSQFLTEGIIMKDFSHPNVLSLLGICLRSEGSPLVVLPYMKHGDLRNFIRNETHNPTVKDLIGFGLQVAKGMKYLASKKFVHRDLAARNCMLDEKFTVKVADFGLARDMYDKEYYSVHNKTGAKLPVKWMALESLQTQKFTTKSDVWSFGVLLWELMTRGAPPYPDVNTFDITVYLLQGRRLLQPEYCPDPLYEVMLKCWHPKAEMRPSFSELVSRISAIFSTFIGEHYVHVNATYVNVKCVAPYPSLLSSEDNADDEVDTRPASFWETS

As to `O=C(Nc1ccc(Oc2ncnc3nc[nH]c23)c(F)c1)c1cccn(-c2ccc(F)cc2)c1=O`, the Kd (as a rule, the concentration at which binding is half-saturated) came to 0.2 µM in [1]; 6.6 µM in data set [4]; 0.065 µM in data set [5]; 40 µM in data set [7]; 0.039 µM in [9]; 0.042 µM in data set [10]. Besides, the inhibition of growth at 10 µM in data set [2], in data set [3], in data set [8] and in [11] was less than 10% each time. In addition, the inhibition at 72 h, 10 µM in data set [6] is less than 10%.
